CASP6 VEID inh – human caspase-6 inhibitors, primary screen, biochemical, VEID-R110 fluorescence, single point, set 2. actives 0.53% (n = 350,000). AID 686996, 2013. purified caspase-6, Z-VEID-R110 cleavage fluorescence. inhibition, % at 12.5 µM;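 active = mean inhibition across replicates at least about 35%, with every replicate also reaching that limit, limit read from the data; inconclusive = only one of the two criteria met; inactive = neither criterion met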;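 also: 0% = median of neutral control wells and 100% = no fluorescence left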
Target sequence (P55212 24-179 limits assumed): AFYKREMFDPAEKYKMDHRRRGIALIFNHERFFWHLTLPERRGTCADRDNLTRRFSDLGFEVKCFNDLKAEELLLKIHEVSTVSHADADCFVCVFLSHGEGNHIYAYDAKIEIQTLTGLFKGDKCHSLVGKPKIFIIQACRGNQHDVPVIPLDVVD
Target sequence (P55212 194-293 limits assumed): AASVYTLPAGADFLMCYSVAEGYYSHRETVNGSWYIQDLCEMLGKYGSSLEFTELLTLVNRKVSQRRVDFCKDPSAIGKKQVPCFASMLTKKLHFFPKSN
Myeloid diff MLP – induction of myeloid progenitor differentiation, primary screen, cell-based, flow cytometry, MLPCN library. ER-HoxA9 myeloid progenitors, lysozyme-GFP differentiation. calls only at 10 µM. actives 1% (n = 360,000);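 active = normalized GFP-positive differentiation at or above the plate's own cutoff, the solvent-only control mean plus 3 SD; inconclusive = no clear call, values can overlap the other calls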;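 also: cells exposed to compound for four days before flow analysis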
T cell modulator – modulators of CD8 T cell-vesicle binding, primary screen, mouse 2C CD8+ T cells, flow cytometry | 2C CD8+ T cell-vesicle binding; stronger effect = lower value | response (vesicle binding), % at 7 µM | actives 0.068% (n = 330,000);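 active = response, share of CD8 T cells binding vesicles, and their 90th percentile fluorescence all below set limits, cut at about 80% in these data, passing the limit was not always enough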;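 also: values below 100% mean blocked vesicle binding to the CD8+ T cells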
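Assay system – 2C mouse CD8+ T cells · Also added – QL9-loaded Drosophila micro-vesicles · Timing – Cell–vesicle co-incubation 1.5 h at 37 °C, staining 20 min on ice · Signal – flow cytometry of vesicle-bound cells · Measure – percent CD8+ FL2 mean versus row control · Controls – Peptide-free naked vesicles (low) and QL9 vesicles with 0.7% DMSO vehicle (high)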
Vif inh – HIV Vif self-association inhibitors, primary screen, imaging, HEK293T, single point. inhibition, % at 7.49 µM. HEK293T cells, Vif self-association by quenched fluorescence, 24 h. actives 0.35% (n = 340,000); in the data active = inhibition above about 50%, passing the limit was not always enough; inconclusive = no clear call, values can overlap the other calls; inactive = below about 31%
Myeloid diff – inducers of myeloid progenitor differentiation, confirmation, cell-based, GFP/Mac1 flow cytometry, cherry pick 01. actives 2% (n = 2,300). calls only. AID 651706, 2012. shares compounds with Myeloid diff MLP. ER-HoxA9 myeloid progenitors, GFP/Mac1 double-positive flow;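 active = share of green or green-and-red cells above 9 and 9% in run 1 or 4 and 3% in run 2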
GFP autofluor – flagged as fluorescent in myeloid differentiation counter-screen; shares compounds with Myeloid diff MLP; ER-HoxA9 myeloid progenitors, no estrogen, GFP autofluorescence flow cytometry; vehicle wells 0%, positive control 100%; fluorescence response, % (concentration not given with the values); actives 7.4% (n = 2,300); AID 651707;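 active = over 5% cells positive for green fluorescent reporter, or over 2% positive for both it and APC stain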;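 also: range taken on the double positive population between DMSO and positive control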
The depositor's hits bear a star; i = inactive; ? = inconclusive; nt = not tested or not shown; + = active, no number. Rows were chosen to be rich in hits. Some 1.4% of all compounds tested hit in one or more screens of this group.

SMILES | CASP6 VEID inh | Myeloid diff MLP | T cell modulator | Vif inh | Myeloid diff | GFP autofluor
COC(=O)c1cc2oc3ccccc3c2n1CC(=O)N1CCCc2ccccc21 | nt | + | 256 | -5 | i | 0
CC(C)C#Cc1cnc2c(c1)C(=O)N([C@H](C)CO)C[C@H](C)[C@@H](CN(C)C(=O)c1ccc3c(c1)OCO3)O2 | 1 | nt | nt | nt | nt | nt
COc1ccccc1NC(=O)Nc1ccc2c(c1)C(=O)N(C)C[C@H](OC)[C@H](C)CN[C@@H](C)CO2 | 2 | nt | nt | nt | nt | nt
CC(C)Cn1c([N+](=O)[O-])nc2c1c(=O)[nH]c(=O)n2C | 21 | nt | 213 | 11 | nt | nt
Cc1ccc(N)c(C(O)(C(F)(F)F)C(F)(F)F)c1 | 1 | i | 488 | 3 | nt | nt
CC(C)C(=O)N(Nc1nc2ccccc2s1)C(=O)C(C)C | 2 | + | 305 | -2 | i | 0
CCCCNC(=O)c1onc(CSc2ccc(F)cc2)c1C(=O)O | 1 | + | 210 | -1 | i | 1
CC[n+]1c(/C=C/c2ccc(OC)c(OC)c2)ccc2ccccc21 | -1 | + | 177 | 7 | i | 2
Cc1ccccc1-c1ccc2c(c1)O[C@H](CN(C)C(=O)c1ccccn1)[C@H](C)CN([C@@H](C)CO)S2(=O)=O | 2 | nt | nt | nt | nt | nt
Cn1cnc(S(=O)(=O)N[C@@H]2C=C[C@H](CC(=O)NCC3CCCCC3)O[C@@H]2CO)c1 | 0 | nt | nt | nt | nt | nt
CO[C@@H]1CN(C)C(=O)c2ccc(NC(=O)C3CCC3)cc2OC[C@@H](C)N(Cc2cccnc2)C[C@@H]1C | 6 | nt | nt | nt | nt | nt
COc1ccccc1NS(=O)(=O)c1cccc(C(=O)NCC(C)(C)N2CCOCC2)c1 | 2 | i | 73 | 0 | nt | nt
CN(C)CCN1CCc2ccccc21 | nt | + | 504 | -3 | i | 0
Cc1ccc(S(=O)(=O)Nc2ccc3c(c2)C(=O)N([C@@H](C)CO)C[C@H](C)[C@H](CN(C)Cc2ccc(C(F)(F)F)cc2)OCCCC[C@H](C)O3)cc1 | -1 | nt | nt | nt | nt | nt
O=C1CN(C(=O)c2ccccc2)c2ccccc2N1 | nt | i | 370 | 5 | nt | nt
Cc1cccc(CCNc2nc3ccccc3n3nnnc23)c1 | nt | + | 214 | nt | i | 0
COc1ccc2c3c(n(C)c2c1)[C@@H](CO)N(S(C)(=O)=O)CC31CN(C(=O)C2CCC2)C1 | -1 | nt | nt | nt | nt | nt
C/C(=N\NC(=O)CNC(=O)c1ccc(Br)cc1)c1ccco1 | 3 | i | 433 | -7 | nt | nt
COc1ccc2c3c(n(C)c2c1)[C@H](CO)N(C(=O)Nc1ccc(F)cc1)CC31CCN(S(=O)(=O)c2cccs2)CC1 | 0 | nt | nt | nt | nt | nt
O=C(O)CCC1(C(=O)O)OCCc2ccccc21 (centres undefined) | -1 | i | 380 | -4 | i | 0
Cc1ccc(S(=O)(=O)/N=C2/NC(=O)/C(=C/c3cc([N+](=O)[O-])ccc3O)S2)cc1 | 37* | i | 666 | 10 | nt | nt
CCC(=O)N1CCC2(CC1)CN(Cc1cc(F)ccc1F)[C@H](CO)c1[nH]c3cc(OC)ccc3c12 | -5 | nt | nt | nt | nt | nt
CN1CCN(C(=O)C[C@H]2C[C@H]3c4cc(NC(=O)Nc5ccc(F)cc5)ccc4O[C@H]3[C@H](CO)O2)CC1 | -1 | nt | nt | nt | nt | nt
CCNC(=O)NC1(C(=O)N2CCC(Cc3ccccc3)CC2)CCCCC1 | -2 | + | 197 | 18 | i | 1
O=C(CN1CCN(Cc2ccccc2)CC1)NNC(=O)c1ccccc1 | -4 | i | 227 | nt | i | 0
SMILES | CASP6 VEID inh | Myeloid diff MLP | T cell modulator | Vif inh | Myeloid diff | GFP autofluor
CN=C(NC)SC1CC(=O)N(c2ccccc2)C1=O (centres undefined) | nt | i | 112 | 4 | i | 0
CC1=CN2C(=N)/C(=C/c3ccco3)C(=O)N=C2S1 | 5 | i | 309 | 7 | nt | nt
CCCC(=O)Nc1ccc2c(c1)C(=O)N(C)[C@@H]1CC[C@@H](CC(=O)Nc3ccccc3)O[C@@H]1CO2 | 3 | nt | nt | nt | nt | nt
COc1ccccc1Nc1nc2c(C)cccc2cc1C#N | nt | i | 253 | 7 | nt | nt
C[C@H]1CN([C@@H](C)CO)S(=O)(=O)c2ccc(-c3cccc(C#N)c3)cc2O[C@@H]1CN(C)C(=O)c1ccc(F)cc1 | 1 | nt | nt | nt | nt | nt
O=C(C[C@@H]1C[C@@H]2c3cc(NS(=O)(=O)c4ccc(F)cc4)ccc3O[C@@H]2[C@H](CO)O1)NCc1ccc(-c2ccccc2)cc1 | 3 | nt | nt | nt | nt | nt
CCCNC(=O)N[C@H]1CC[C@@H](CCn2cc(-c3cccc(F)c3)nn2)O[C@@H]1CO | 2 | + | nt | nt | i | 0
CCC(=O)N1CCC2(CC1)CN(CC1CCOCC1)[C@H](CO)c1c2c2ccc(OC)cc2n1C | -2 | nt | nt | nt | nt | nt
COc1ccc2c(c1)C(CC(C)=O)N(c1ccc(-c3cccs3)cc1)C(c1ccsc1)=C2 (centres undefined) | -5 | + | nt | nt | i | 0
OCCCNc1cc(-c2ccnc(Nc3cccc(Cl)c3)n2)ccn1 | -3 | i | 379 | -12 | i | 0
CN(C)S(=O)(=O)c1cccc(NC(=O)c2ccc(S(=O)(=O)N3CCCCC3)cc2)c1 | -3 | i | 173 | -6 | nt | nt
C[C@@H](O)C#Cc1cnc2c(c1)C(=O)N([C@@H](C)CO)C[C@H](C)[C@H](CN(C)C(=O)Nc1ccc(F)cc1)O2 | -3 | nt | nt | nt | nt | nt
COc1ccc2sc3c(=O)[nH]c4ccccc4c3c2c1 | nt | + | 234 | -6 | i | 0
C[C@H](NC(=O)C[C@H]1C[C@H]2c3cc(NC(=O)C4CCOCC4)ccc3O[C@H]2[C@H](CO)O1)c1ccccc1 | 1 | nt | nt | nt | nt | nt
C[C@@H]1CCCCO[C@@H](CN(C)C)[C@H](C)CN([C@@H](C)CO)C(=O)c2cc(NS(=O)(=O)c3cccs3)ccc2O1 | 0 | nt | nt | nt | nt | nt
COc1cc(CNCC(C)C)c(Br)cc1OCC(=O)NCc1ccccc1 | nt | i | 364 | -4 | nt | nt
O=C1OC(Nc2ccc(F)c([N+](=O)[O-])c2)c2ccccc21 (centres undefined) | -3 | i | 263 | -6 | nt | nt
CC(=O)N1[C@@H]2Cn3c(ccc(-c4ccccc4)c3=O)[C@H]1[C@@H](C(=O)NCCCN1CCOCC1)[C@@H]2CO | -1 | nt | nt | nt | nt | nt
CCC(=O)N(C)C[C@H]1Oc2cc(C#CCN(C)C)ccc2S(=O)(=O)N([C@@H](C)CO)C[C@H]1C | -2 | nt | nt | nt | nt | nt
COc1ccc2cc(CN(CC3CCCO3)S(=O)(=O)c3ccccc3)c(=O)[nH]c2c1 (centres undefined) | nt | + | 601 | 13 | i | 0
CO[C@@H]1CN(C)C(=O)c2cc(NC(=O)CC(F)(F)F)ccc2OC[C@H](C)N(C(C)=O)C[C@@H]1C | -3 | nt | nt | nt | nt | nt
COc1ccc(/C=C2/SC(=O)NC2=O)cc1 | 3 | i | 276 | nt | nt | nt
CN(C)C=Nc1nonc1-c1ccccc1 | -1 | i | i | -5 | nt | nt
